CHRM5 agonist: agonists of human muscarinic M5 receptor (CHRM5); P08912; CHO-K1 hM5 cells, Fluo-8 calcium fluorescence; 0% DMSO wells, 100% maximal acetylcholine response; activation, % at 3 µM; 0.19% of 360,000 active;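 active means activation above the run's mean over test compounds plus 3 SD, cut at about 23% in these data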;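 further: signal is peak over basal fluorescence ratio across the kinetic read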
CHRM4 antagonist: CHRM4 antagonism in calcium assay | P08173 | CHO-hM4 cells, ACh EC80, Fluo-8 calcium fluorescence | inhibition, % at 3 µM | 0.73% of 360,000 active | AID 624125;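 active means inhibition above its plate's cutoff, the mean inhibition of sample wells plus 3 SD, cut at about 27% in these data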
Target sequence (P08173 whole entry, looked up): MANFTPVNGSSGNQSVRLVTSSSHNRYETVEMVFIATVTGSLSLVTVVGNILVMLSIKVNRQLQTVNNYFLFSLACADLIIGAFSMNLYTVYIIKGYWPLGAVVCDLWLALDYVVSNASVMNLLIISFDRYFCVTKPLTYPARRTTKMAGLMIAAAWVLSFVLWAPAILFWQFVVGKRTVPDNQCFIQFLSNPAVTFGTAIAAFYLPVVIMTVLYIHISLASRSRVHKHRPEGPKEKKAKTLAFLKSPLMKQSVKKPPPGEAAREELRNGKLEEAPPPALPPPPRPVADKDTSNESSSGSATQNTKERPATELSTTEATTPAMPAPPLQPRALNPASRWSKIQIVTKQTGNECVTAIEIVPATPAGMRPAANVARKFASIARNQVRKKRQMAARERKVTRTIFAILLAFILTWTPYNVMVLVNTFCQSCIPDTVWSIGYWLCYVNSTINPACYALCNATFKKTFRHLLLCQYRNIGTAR
M4 ag: agonists of human muscarinic M4 receptor (CHRM4); P08173; activation, % at 3 µM; CHO-K1 hM4/Gqi5, Fluo-8 calcium fluorescence; vehicle 0%, full acetylcholine response 100%; 0.14% of 360,000 active;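 active means activation above the run mean over all test wells plus 3 SD, cut at about 32% in these data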;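 further: peak over basal fluorescence ratio per well then scaled between controls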
M5 antag: blocks acetylcholine activation of human M5 receptor. P08912. CHO-hM5 cells, Fluo-8 calcium fluorescence, ACh EC80. inhibition, % at 3 µM. 0.59% of 360,000 active. AID 624040;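 active means inhibition above a per-plate cutoff, the mean of that plate's test compounds plus 3 SD, cut at about 27% in these data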
M5 PAM: positive allosteric modulators of human muscarinic M5 receptor; P08912; CHO-K1 hM5, Fluo-8 calcium, ACh EC20 PAM; 0% = ACh EC20, 100% = ACh EC100; activation, % at 3 µM; 0.3% of 360,000 active; AID 624038;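 active means activation above the run cutoff, the mean activation of all test compounds plus 3 SD, cut at about 18% in these data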
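System – CHO-K1 hM5 cells · Compound – 3 µM, single dose · Incubation – compound preincubation 140 s before EC20 acetylcholine addition · Technique – Fluo-8 calcium fluorescence · Measure – Max/basal fluorescence ratio as % of EC20–EC100 ACh window · Benchmarks – low control EC20 acetylcholine (0%), high control EC100 acetylcholine (100%) · Replication – singlicate, one well per test compound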
M4 PAM: potentiates acetylcholine response at human M4 receptor. 0.4% of 360,000 active. activation, % at 3 µM. CHO-K1 hM4/Gqi5, Fluo-8 calcium fluorescence, ACh EC20; 0% = ACh EC20, 100% = maximal ACh. P08173;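 active means activation above its plate's cutoff, the mean activation of sample wells plus 3 SD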
A number is an active result; i = inactive. Only some compounds are listed: those with a hit (about 1.8% of all), similar ones and a draw of the others.

SMILES	CHRM5 agonist	CHRM4 antagonist	M4 ag	M5 antag	M5 PAM	M4 PAM
O=S(=O)(Cc1noc(-c2ccc(Cl)cc2)n1)Cc1ccco1	i	i	i	i	i	i
O=C(NCCCSc1ccccc1)c1cc(Br)ccc1O	i	i	i	33	i	i
N#C/C(=N\Nc1ccc(S(=O)(=O)N2CCCCCC2)cc1)C(N)=S	i	i	i	30.2	i	i
COc1cc(CC(=O)OCC(=O)NCCc2ccc(S(N)(=O)=O)cc2)cc(OC)c1OC	i	i	i	i	i	i
CCOCC(=O)Nc1ccc([N+](=O)[O-])cc1OC	i	i	i	i	i	i
CC(C)Cn1c(=O)c(C(=O)Nc2ccccc2S(N)(=O)=O)c(O)c2ccccc21	i	i	i	i	i	i
COC(=O)c1ccc(CN2CCC(CO)(Cc3ccccc3Cl)CC2)cc1	i	27.3	i	i	i	i
COc1ccc(Cl)cc1NC(=O)C1CCCN(S(C)(=O)=O)C1 (configuration not stated)	i	i	i	i	i	i
Cc1cc(C(c2ccc(O)cc2)c2cc(C)c(O)cc2C)c(C)cc1O	36.7	i	i	i	i	i
CC1CCCC(C)N1C(=O)COC(=O)c1cccnc1Cl (configuration not stated)	i	i	i	i	i	i
Cn1ncc(Br)c1NC(=O)Nc1ccc(OC(F)(F)F)cc1	i	i	i	27	i	i
COc1cccc(C(=O)Nc2nc(-c3ccccc3)c(-c3ccccc3)o2)c1	i	i	i	i	i	i
C[C@]12CC[C@H]3[C@@H](CCC4=CC(=O)CC[C@@]43C)[C@@H]1CC[C@@H]2C(=O)CO	i	i	i	i	i	i
COC(=O)c1c(O)cc(C(C)(C)C)n(-c2ccc(F)cc2)c1=O	i	i	i	i	i	37.2
COc1ccccc1CNC1CCCc2ccccc21 (configuration not stated)	i	29.6	i	i	i	i
Nc1c(C(=O)O)sc2nc(-c3ccccc3)cc(-c3ccc(F)cc3)c12	i	i	i	i	21	i
CNCCCN1c2ccccc2CCc2ccccc21	i	36.1	i	84.6	i	i
O=C(CCNS(=O)(=O)c1ccc(F)cc1)N1CCN(c2ncccn2)CC1	i	i	i	i	i	i
O=C(CSc1nc(N2CCOCC2)nc(N2CCOCC2)n1)Nc1ccc([N+](=O)[O-])cc1	i	i	i	i	22	i
Cc1cc(C)n2nc(-c3ccc(Br)cc3)cc2n1	i	i	i	i	i	18
Cc1cc(SCC(=O)N(C)CC(=O)Nc2ccc(F)cc2)nc2ccccc12	i	i	i	i	i	21
CCOC(=O)c1cnc[nH]c1=O	i	i	i	i	i	i
OC[C@H]1O[C@@H](O[C@@H]2[C@@H](CO)O[C@@](O)(CO)[C@H]2O)[C@H](O)[C@@H](O)[C@H]1O	i	i	i	i	i	i
CCOC(=O)N1CCC(N2CCN(Cc3ccc(F)c(F)c3)C(CCO)C2)CC1 (configuration not stated)	i	i	i	i	i	i
O=C1CCCCC(=O)N(c2ccccc2)c2ccccc21	i	i	i	i	18	i
SMILES	CHRM5 agonist	CHRM4 antagonist	M4 ag	M5 antag	M5 PAM	M4 PAM
CCN(CCCNC(=O)C1CCN(S(=O)(=O)c2cnc[nH]2)CC1)c1cccc(C)c1	i	i	i	i	41.9	i
COc1ccc(-c2nc(C(=O)O)cs2)cc1OC	i	i	i	i	26	i
Cc1ccccc1S(=O)(=O)Cc1ccc(C(=O)NC2CCCCCC2)o1	i	i	i	i	i	15
CN(C)CCCN1c2ccccc2Sc2ccccc21	i	51.5	i	90.3	i	i
CC(C)[C@H](NC(=O)OCc1ccccc1)C(=O)OCC(=O)NC1CCCCC1	i	i	i	i	i	i
Cc1ccccc1Cc1c(C)nc2nc(SCC(=O)NCCCN3CCCCC3)nn2c1C	i	i	i	i	i	i
Cn1nc(C2CC2)cc1NC(=O)C1(C)CCN1C(=O)CCc1ccccc1 (configuration not stated)	i	i	i	i	i	i
CCOC(=O)c1c(NC(=O)CSc2nnc(-c3ccccc3)o2)sc(C(C)=O)c1C	i	i	i	i	i	15.3
Cn1c(SCC(N)=O)nnc1C1CCN(S(=O)(=O)c2ccccc2C(F)(F)F)CC1	i	i	i	i	i	i
O=C1CC(c2nc3ccccc3[nH]2)CN1c1ccccc1F (configuration not stated)	i	78	i	i	i	i
CCOc1ccc(NS(=O)(=O)c2ccc(C(=O)NCC(c3ccco3)N3CCCC3)cc2)cc1 (configuration not stated)	i	i	34.0	i	i	i
CC[C@]12c3[nH]c4ccc(Cl)cc4c3CCN1C(=O)[C@@H](CC(=O)NCc1ccc(OC)c(OC)c1)C[C@@H]2C(=O)N1CCN(C(=O)C2CC2)CC1	i	i	i	i	i	i
CC(O)(C#CCN1CCCCCC1)c1ccccc1 (configuration not stated)	i	i	i	i	i	i
CCNC(=S)N/N=C/c1cc(C)ccc1C	i	i	i	i	i	i
Cc1ccc(CNc2ccc(N3CCOCC3)cc2)cc1	i	i	i	i	i	14
O=C(NNc1ccccc1)Nc1ccccc1F	i	i	i	i	i	i
N#CCCN(CCN1CCCC1)S(=O)(=O)c1ccc(-c2ccc([N+](=O)[O-])cc2)cc1	i	i	i	i	i	i
CC(C)Cn1c(SCC(=O)Nc2cccnc2Cl)nnc1-c1ccco1	i	i	i	i	i	i
Oc1ccccc1CNc1ccc(Br)cn1	i	33	i	i	i	i
Cc1ccc2c(c1)/C(=N/OS(=O)(=O)c1ccccc1)CCS2	i	i	i	i	i	i
Cc1ccn2c(NCc3ccccc3)c(-c3cccc(SC4CCCCC4)c3)nc2c1	i	i	i	i	i	i
CCN(CC)CCNC(=O)Cn1nc(-c2ccc(C)cc2)ccc1=O	i	i	i	i	i	i
CN(CC(=O)Nc1ccccc1Cl)C(=O)CSc1nncn1C	i	i	i	i	i	i
COc1ccccc1C(CNC(=O)c1cccc(S(=O)(=O)Nc2ccc(C)cc2)c1)N(C)C (configuration not stated)	i	32.4	i	98.5	i	i
COc1ccc(C)cc1NC(=O)CSc1nnc2ccc(-c3ccncc3)nn12	i	27	i	i	i	i

Source: PubChem BioAssay (The Scripps Research Institute Molecular Screening Center)
